High-throughput results deposited in PubChem BioAssay by Sanford-Burnham Center for Chemical Genomics.
Most compounds without a hit are left out; they make up all but 1.8% or so of the library.
Jurkat NFkB inh: inhibitors of induced NF-kB luciferase reporter, primary screen, TCR NF-kB activation inhibitor project, cell-based, luminescence, uHTS; Jurkat, PMA/ionomycin-induced NF-kB luciferase reporter; inhibition, % at 4 µM; actives 0.53% (n = 330,000); AID 435003, 2010; in the data active = inhibition above about 50%
697 NFkB inh: inhibitors of PMA/ionomycin-induced NF-kB reporter, 697 cells, primary screen, B-cell NF-kB inhibitor project, cell-based, luminescence, uHTS; 697 B-cell NF-kB luciferase reporter, 16 h; inhibition, % at 4 µM; actives 0.33% (n = 330,000); in the data active = inhibition above about 35%
Lipid droplet: inhibitors of hepatocyte lipid droplet formation, primary screen, imaging, high-throughput imaging, BODIPY stain; AML12 mouse hepatocytes, oleate lipid droplets; inhibition, % at 6.5 µM; actives 0.4% (n = 240,000); AID 1656, 2009;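 active = lipid droplet intensity inhibited by at least 50%, with more than 500 cells counted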
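material = mouse AML12 hepatocyte cell line, fixed after treatment | also added = 100 µM oleic acid challenge | doses = compound at 6.5 µM only | schedule = overnight exposure | technique = Image-based BODIPY and DAPI two-channel analysis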
hiPSC survival: enhancers of single-cell hiPSC survival, primary screen, ATPlite luminescence; 100% = ROCK inhibitor wells, 0% = DMSO; survival enhancement, % at 20 µM; actives 0.044% (n = 360,000); AID 602274, 2012; in the data active = survival enhancement above about 18%;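 also: cells exposed to compounds for 16 hours before the ATP read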
TAG inh: inhibitors of triacylglycerol accumulation, primary screen, cell-based, uHTS, fluorescence, H9c2 | H9c2 cells, Nile Red lipid (TAG) fluorescence; cells loaded with 200 µM oleic acid | actives 0.66% (n = 230,000) | inhibition, % at 12.5 µM | AID 651582, 2012;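 active = pattern-corrected inhibition of lipid staining of at least 50% with the nuclear-stain viability signal not falling by more than 50%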;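 also: 0% = DMSO wells and 100% = triacsin C control wells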
Gli-Sufu antag: Gli-Sufu pathway antagonists, primary screen, luciferase luminescence, Sufu-KO-LIGHT cells, uHTS; Sufu-KO-LIGHT fibroblasts, Gli luciferase reporter luminescence; inhibition, % at 5 µM; actives 0.74% (n = 340,000); AID 588413, 2011;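 active = inhibition above about 55%, limit read from the data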;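 also: 0% = DMSO-treated cells and 100% = wells with medium but no cells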
Jurkat NFkB conf: PMA/ionomycin-induced NF-kB reporter inhibitors, Jurkat retest, confirmation, T-cell NF-kB inhibitor project, cell-based, luminescence, single concentration | shares compounds with Jurkat NFkB inh | Jurkat NF-kB luciferase, 16 h | inhibition, % at 4 µM | actives 27% (n = 2,700) | AID 435020, 2010;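 active = inhibition reaching about 45% at 4 µM in either replicate, limit read from the data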;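 also: plate controls were PMA/ionomycin stimulated DMSO wells for no effect and unstimulated DMSO wells for full effect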
The depositor's hits bear a star; ? = inconclusive; . = no result given.

SMILES	Jurkat NFkB inh	697 NFkB inh	Lipid droplet	hiPSC survival	TAG inh	Gli-Sufu antag	Jurkat NFkB conf
CCC1CCCCN1C(=S)NC(=O)c1cccc([N+](=O)[O-])c1 (stereo unspecified)	3	-2	-15	0	1	-4	.
C/C(=N\NC(=O)C(=O)Nc1ccc(C)cc1)c1ccncc1	-4	-2	-13	1	.	4	.
COc1cccc(NC(=O)C2CCCN(S(C)(=O)=O)C2)c1 (stereo unspecified)	-17	9	-1	0	.	3	.
CCOC(=O)/C=C/c1ccc2oc3ccccc3c(=O)c2c1	-165	-228	.	0	-5	-108	-92
CC1(C)CC(c2nc(-c3ccc([N+](=O)[O-])cc3)cs2)CCO1 (stereo unspecified)	3	-7	-2	0	-17	-4	.
CCOC(=O)Cc1nc(-c2ccc(Cl)cc2)n[nH]1	-8	3	-8	-2	.	-5	.
CSc1nccc(N/N=C/c2ccccc2)n1	-160	-136	1	-1	.	-57	-67
O=C(NCc1ccccc1)c1c(Cl)nc(Cl)c(Cl)c1Cl	51*	6	4	1	.	1	13
COc1ccc(CCNS(=O)(=O)c2csc(C(N)=O)c2)cc1OC	11	4	-3	-1	.	-9	.
O=C(O)c1ccccc1-c1csc(-c2ccccc2)n1	-12	-49	0	-2	.	-12	.
CC(O)CNc1nc(Cl)c(C#N)s1 (stereo unspecified)	-3	-3	-2	-2	0	-6	.
Nc1ncc(-c2nnnn2-c2ccc(Cl)cc2)c(-c2ccc(Cl)cc2)n1	56*	-28	.	2	29	2	21
COc1cc2ccccc2cc1C(=O)NC1CCC(C)CC1 (stereo unspecified)	95*	-59	.	-4	-5	-61	-47
O=C(c1ccccc1)c1nn(-c2ccc(Cl)cc2)c(=O)cc1C(F)(F)F	98*	-131	.	-2	24	12	80*
O=C(c1ccccc1)n1ccc(-c2cnc(-c3ccccc3)s2)n1	-180	-193	18	-5	3	-3	-73
CCOc1ccc(N/C(N)=N/c2nc(CSc3nnc(C)s3)cc(=O)[nH]2)cc1	74*	1	7	-1	19	41	50*
CCc1ccc(N2C(=O)CC(N(CC3CCCO3)C(=O)/C=C/C(=O)O)C2=O)cc1 (stereo unspecified)	-16	12	17	2	.	0	.
COc1ccc(NC(=O)C(=O)NCCC2CCCCN2S(=O)(=O)c2ccc(F)cc2)cc1 (stereo unspecified)	60*	-39	.	0	10	18	23
Cc1nc(C(F)(F)F)ccc1C(=O)N1CCC1(C)C(=O)NCc1cccs1 (stereo unspecified)	.	.	.	1	-9	.	.
COCCn1c(C)cc(C2=NNC(=Nc3ccccc3F)SC2)c1C	69*	-27	.	-1	15	34	88*
Cc1ccc(Cn2c(-c3nonc3N)nc3ccccc32)cc1	33	4	.	3	-103	6	.
COc1cc(-c2noc(C)c2/C=C/c2cccc([N+](=O)[O-])c2)cc(OC)c1OC	62*	-3	?	-4	39	26	51*
CCOc1ccc(C(C)=O)cc1CSC(=N)N	-11	-16	-10	-1	-8	-5	.
CCOC(=O)CN(C(=O)c1ccccc1[N+](=O)[O-])C(C)(C)C	-10	12	-11	-1	-1	3	.
CCN(CC)CCCNc1ccc(-c2nnc(-c3ccc(OCC(C)C)cc3)o2)cn1	60*	-45	-49	0	.	-5	26
SMILES	Jurkat NFkB inh	697 NFkB inh	Lipid droplet	hiPSC survival	TAG inh	Gli-Sufu antag	Jurkat NFkB conf
COc1ccc(-n2nnnc2-c2ccccc2)cc1	53*	-77	12	-5	.	-13	58*
COc1cc(NC(=O)CSc2nnc3c(C)cc4c(C)ccc(C)c4n23)c(C(=O)O)cc1OC	-4	10	-1	0	-17	-2	.
CCOc1ccc(C(=O)COC(=O)Cc2n[nH]c(=O)c3ccccc23)cc1	55*	-7	.	0	42	-6	8
O=C(Nc1ccc(-c2nc3ccc(NC(=O)c4cccs4)cc3[nH]2)cc1)c1cccs1	91*	-132	-8	-1	.	25	-45
COc1ccc(C(CCN2CCN(c3ccccc3)CC2)c2c(OC)cc(OC)c3c(-c4ccccc4)cc(=O)oc23)cc1 (stereo unspecified)	-20	24	-1	-2	42	17	.
Cc1nc(N)nc(Nc2ccc(Cl)cc2)c1Br	-32	-10	.	-1	3	-4	.
O=C(Nc1ccnn1C1CCN(Cc2cccc(O)c2)CC1)C1CCCC1	2	-1	6	1	-11	11	.
CCOc1ccc(C(C)=O)cc1COc1cccnc1[N+](=O)[O-]	54*	-11	-2	0	.	-27	19
CN1CCN(c2ccc(NC(=O)c3ccc4ccccc4c3)cc2)CC1	-155	-225	-2	0	.	16	-48
N=c1c(C(=O)NC2CCCCC2)cc2c(=O)n3ccccc3nc2n1CCc1ccccc1	58*	4	-16	0	.	34	-51
Cc1ccc(C(C)(C)C)cc1S(=O)(=O)Nc1cccc(S(=O)(=O)NC2=NCCC2)c1	5	4	-12	0	.	2	.
O=C(Nc1nccs1)c1ccc2ccccc2c1	-159	-158	.	-1	-10	-80	-106
O=C(Nc1ccccc1C(=O)NCc1ccco1)c1ccccc1	-7	-8	0	-3	4	-2	.
Cc1ccc(OCCC(=O)OCC(=O)NC(=O)NC2CCCCC2)cc1	0	-11	.	0	19	-7	.
CC(=O)Nc1ccc2c(c1)nc(CCN1CCN(c3ccccn3)CC1)n2C	-18	-1	-1	0	.	2	.
CCOc1ccccc1CNS(=O)(=O)c1cc(-c2cc(C)no2)ccc1OC	6	9	-10	0	.	-1	.
CC(=O)c1cccc(S(=O)(=O)NCCC(=O)O)c1	-10	14	16	0	-29	-2	.
